ChEMBL document CHEMBL2176871, “Development of ligands at γ-aminobutyrric acid type A (GABAA) receptor subtype as new agents for pain relief” (Bioorg Med Chem, 2011)
Calls of active or inactive are those of the source.

Key:
Rattus norvegicus [1] = experiment: Antinociceptive activity in Sprague-Dawley rat mononeuropathy pain model assessed as increase in injured paw pressure at 60 mg/kg, po after 15 mins by paw pressure test relative to non-treated control; assay type: functional
Method in brief: (§1)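 Chronic constriction injury: loose ligatures placed on the common sciatic nerve under chloral hydrate; contralateral sham dissection. Tested 14 days after surgery. Paw pressure applied at 32 g/s; threshold taken as the force causing the first struggle; cut-off 250 g; pretest outliers (<40 g or >75 g) excluded. Oral dosing in 10 ml/kg; read at 15, 30 and 45 min; compared with a CMC-treated group.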

Rattus norvegicus [2] = experiment: Toxicity in Sprague-Dawley rat mononeuropathy pain model assessed as effect on contralateral paw pressure at 1 mg/kg, po after 45 mins by paw pressure test; assay type: organism-based; design: dose 1 mg/kg, route oral; settings: in vivo, 0.75 h
Method in brief: (§2)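 Same sciatic-ligation rat model, 14 days after surgery. Threshold measured on the non-operated contralateral hind paw by analgesimeter at 32 g/s; first-struggle endpoint; 250 g cut-off; pretest rats outside 40–75 g rejected. Compound given po in 10 ml/kg; readings at 15, 30 and 45 min.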

Rattus norvegicus [3] = experiment: Toxicity in Sprague-Dawley rat mononeuropathy pain model assessed as effect on contralateral paw pressure at 1 mg/kg, po after 15 mins by paw pressure test; assay type: organism-based; design: dose 1 mg/kg, route oral; settings: in vivo, 0.25 h; method in brief: as §2
Rattus norvegicus [4] = experiment: Antinociceptive activity in Sprague-Dawley rat mononeuropathy pain model assessed as increase in injured paw pressure at 30 mg/kg, po after 30 mins by paw pressure test relative to non-treated control; assay type: functional; method in brief: as §1
Rattus norvegicus [5] = experiment: Toxicity in Sprague-Dawley rat mononeuropathy pain model assessed as effect on contralateral paw pressure at 30 mg/kg, po after 45 mins by paw pressure test; assay type: organism-based; design: dose 30 mg/kg, route oral; settings: in vivo, 0.75 h; method in brief: as §2
Rattus norvegicus [6] = experiment: Antinociceptive activity in Sprague-Dawley rat mononeuropathy pain model assessed as increase in injured paw pressure at 10 mg/kg, po after 30 mins by paw pressure test relative to non-treated control; assay type: functional; method in brief: as §1
Rattus norvegicus [7] = experiment: Antinociceptive activity in Sprague-Dawley rat mononeuropathy pain model assessed as increase in injured paw pressure at 1 mg/kg, po after 45 mins by paw pressure test relative to non-treated control; assay type: functional; method in brief: as §1
Rattus norvegicus [8] = experiment: Antinociceptive activity in Sprague-Dawley rat mononeuropathy pain model assessed as increase in injured paw pressure at 1 mg/kg, po after 15 mins by paw pressure test relative to non-treated control; assay type: functional; method in brief: as §1
[9] = Displacement of [3H]Ro151788 from GABA(A)/BzR in bovine cerebral cortex membrane; assay type: cell membranes, Bos taurus
Method in brief: (§3)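 Bovine cerebral cortex membranes in 50 mM Tris-citrate pH 7.4; [3H]flumazenil displacement. Compounds first tested at a fixed 10 µM; Ki determined only when inhibition exceeded 80%, using at least six concentrations. Five experiments run in triplicate; IC50 obtained by iterative curve fitting and converted to Ki with the Cheng–Prusoff equation.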

Mus musculus [10] = experiment: Antihyperalgesic activity Swiss albino mouse […] assessed as licking latency time at 30 mg/kg, po after 60 mins by hot plate test (reference value: 17.9 +/- 1.1 secs); assay type: functional
Method in brief: (§4)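 Hot plate at 52.5 ± 0.1 °C in non-diabetic male Swiss mice. Latency to licking of fore or hind paws was timed before dosing and every 15 min up to 60 min after oral dosing. Mice with pretest latencies below 12 s or above 18 s were excluded. Cut-off was 45 s.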

Rattus norvegicus [11] = experiment: Antinociceptive activity in Sprague-Dawley rat mononeuropathy pain model assessed as increase in injured paw pressure at 1 mg/kg, po after 30 mins by paw pressure test relative to non-treated control; assay type: functional; method in brief: as §1
Mus musculus [12] = experiment: Antihyperalgesic activity Swiss albino mouse […] assessed as licking latency time at 30 mg/kg, po after 15 mins by hot plate test (reference value: 17.9 +/- 1.1 secs); assay type: functional; method in brief: as §4
Rattus norvegicus [13] = experiment: Toxicity in Sprague-Dawley rat mononeuropathy pain model assessed as effect on contralateral paw pressure at 10 mg/kg, po after 45 mins by paw pressure test; assay type: organism-based; design: dose 10 mg/kg, route oral; settings: in vivo, 0.75 h; method in brief: as §2
Rattus norvegicus [14] = experiment: Toxicity in Sprague-Dawley rat mononeuropathy pain model assessed as effect on contralateral paw pressure at 30 mg/kg, po after 30 mins by paw pressure test; assay type: organism-based; design: dose 30 mg/kg, route oral; settings: in vivo, 0.5 h; method in brief: as §2
Rattus norvegicus [15] = experiment: Antinociceptive activity in Sprague-Dawley rat mononeuropathy pain model assessed as increase in injured paw pressure at 10 mg/kg, po after 15 mins by paw pressure test relative to non-treated control; assay type: functional; method in brief: as §1
Mus musculus [16] = experiment: Antihyperalgesic activity against streptozotocin-induced hyperalgesia in Swiss albino mouse […] assessed as licking latency time at 30 mg/kg, po after 15 mins by hot plate test (reference value: 9.2 +/- 0.8 secs); assay type: functional
Bos taurus = species: Bos taurus; experiment: Displacement of [3H]Ro151788 from GABA(A)/BzR in bovine cerebral cortex membrane at 10 uM; assay type: cell membranes; method in brief: as §3
Mus musculus [17] = experiment: Antihyperalgesic activity against streptozotocin-induced hyperalgesia in Swiss albino mouse […] assessed as licking latency time at 30 mg/kg, po after 30 mins by hot plate test (reference value: 9.2 +/- 0.8 secs); assay type: functional
Mus musculus [18] = experiment: Anxiolytic-like activity in Swiss albino mouse at 10 to 30 mg/kg, po after 30 mins by light/dark box test; assay type: functional, organism-based
Method in brief: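 Male Swiss mice tested in a two-compartment light/dark box. Transfers between compartments and time spent in the lit side recorded. Compound given po 30 min before testing, in 10 ml/kg; flumazenil given i.p. for antagonism; 8 mice per group.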

Mus musculus [19] = experiment: Analgesic activity in Swiss albino mouse abdominal constriction model assessed as decrease in number of acetic acid-induced writhing at 10 to 30 mg/kg, po after 30 mins; assay type: functional, organism-based; settings: Abdomen
Method in brief: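 Male Swiss albino mice (23–30 g). Compounds given po in 1% CMC vehicle 30 min before the test. Acetic acid 0.6% injected i.p. at 10 ml/kg. Stretching movements were counted for 10 min, starting 5 min after the acetic acid injection. 8–15 mice per group.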

Rattus norvegicus [20] = experiment: Antinociceptive activity in Sprague-Dawley rat mononeuropathy pain model assessed as increase in injured paw pressure at 30 mg/kg, po after 15 mins by paw pressure test relative to non-treated control; assay type: functional; method in brief: as §1
Rattus norvegicus [21] = experiment: Toxicity in Sprague-Dawley rat mononeuropathy pain model assessed as effect on contralateral paw pressure at 30 mg/kg, po after 15 mins by paw pressure test; assay type: organism-based; design: dose 30 mg/kg, route oral; settings: in vivo, 0.25 h; method in brief: as §2
Mus musculus [22] = experiment: Anticonvulsant activity in Swiss albino mouse […] assessed as protection against intraperitoneally administered pentylenetetrazol-induced seizures at 30 mg/kg, po after 30 mins; assay type: functional
Method in brief: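 Male Swiss albino mice. Compounds given po and PTZ 90 mg/kg injected 30 min later; PTZ was dissolved in 0.9% NaCl saline. Clonic generalized convulsions were recorded over 30 min. Each value is the mean of 10 mice. The methods give the PTZ route as s.c. and the table footnote gives it as ip.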

Rattus norvegicus [23] = experiment: Toxicity in Sprague-Dawley rat mononeuropathy pain model assessed as effect on contralateral paw pressure at 60 mg/kg, po after 30 mins by paw pressure test; assay type: organism-based; design: dose 60 mg/kg, route oral; settings: in vivo, 0.5 h; method in brief: as §2
Rattus norvegicus [24] = experiment: Antinociceptive activity in Sprague-Dawley rat mononeuropathy pain model assessed as increase in injured paw pressure at 60 mg/kg, po after 45 mins by paw pressure test relative to non-treated control; assay type: functional; method in brief: as §1
Rattus norvegicus [25] = experiment: Antinociceptive activity in Sprague-Dawley rat mononeuropathy pain model assessed as increase in injured paw pressure at 60 mg/kg, po after 30 mins by paw pressure test relative to non-treated control; assay type: functional; method in brief: as §1
Rattus norvegicus [26] = experiment: Antinociceptive activity in Sprague-Dawley rat mononeuropathy pain model assessed as increase in injured paw pressure at 10 mg/kg, po after 45 mins by paw pressure test relative to non-treated control; assay type: functional; method in brief: as §1

## Cc1cnn2c1n[n+]([O-])c1ccc(OCc3ccccc3)cc12
Rattus norvegicus [1]
  Activity: 50.1 g
Rattus norvegicus [2]
  Activity: 59.1 g
Rattus norvegicus [3]
  Activity: 57.3 g
Rattus norvegicus [4]
  Activity: 44.2 g
Rattus norvegicus [5]
  Activity: 60.5 g
Rattus norvegicus [6]
  Activity: 40.1 g
Rattus norvegicus [7]
  Activity: 30.8 g
Rattus norvegicus [8]
  Activity: 32.3 g
[9]
  Ki: 4.66 nM
Mus musculus [10]
  Time: 17.2 s
Rattus norvegicus [11]
  Activity: 34.5 g
Mus musculus [12]
  Time: 17.2 s
Rattus norvegicus [13]
  Activity: 63.5 g
Rattus norvegicus [14]
  Activity: 63.8 g
Rattus norvegicus [15]
  Activity: 48.7 g
Mus musculus [16]
  Time: 14.9 s
Bos taurus
  inhibition: > 80%
Mus musculus [17]
  Time: 17.6 s
Mus musculus [18]
  Activity: Active
Mus musculus [19]
  Activity: inactive
Rattus norvegicus [20]
  Activity: 52.8 g
Rattus norvegicus [21]
  Activity: 62.7 g
Mus musculus [22]
  Activity: 10%
Rattus norvegicus [23]
  Activity: 60.8 g
Rattus norvegicus [24]
  Activity: 31.5 g
Rattus norvegicus [25]
  Activity: 40.8 g
Rattus norvegicus [26]
  Activity: 30.4 g
